Measurements reported in ChEMBL document CHEMBL1821697, “Design and synthesis of brain penetrant selective JNK inhibitors with improved pharmacokinetic properties for the prevention of neurodegeneration” (Bioorg Med Chem Lett, 2011).

Tests used:
[1] = molecular target: T1, Mitogen-activated protein kinase 10 (Homo sapiens, UniProt P53779); experiment: Inhibition of recombinant JNK3 using ser73 of c-jun as substrate preincubated for 15 mins measured after 60 mins by TR-FRET assay
Outline: (§1)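 Recombinant JNK enzyme assay run at 10 µM ATP. IC50 values are means of at least three experiments.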

[2] = molecular target: Mitogen-activated protein kinase 8 (Homo sapiens, UniProt P45983); experiment: Inhibition of recombinant JNK1 using ser73 of c-jun as substrate preincubated for 15 mins measured after 60 mins by TR-FRET assay; outline: as §1
[3] = molecular target: Mitogen-activated protein kinase 9 (Homo sapiens, UniProt P45984); experiment: Inhibition of recombinant JNK2 using ser73 of c-jun as substrate preincubated for 15 mins measured after 60 mins by TR-FRET assay; outline: as §1
[4] = Oxidative metabolic stability in mouse liver microsomes assessed as compound remaining at 1 uM after 30 mins; type: ADME, Microsome; conditions: read-out: Stability
Outline: (§2)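 Test compound was incubated with mouse, rat or human liver microsomes for 30 min. The read-out is percent of parent compound remaining.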

[5] = Oxidative metabolic stability in rat liver microsomes assessed as compound remaining at 1 uM after 30 mins; type: ADME, Microsome; conditions: read-out: Stability; outline: as §2
[6] = Oxidative metabolic stability in human liver microsomes assessed as compound remaining at 1 uM after 30 mins; type: ADME, Microsome; conditions: read-out: Stability; outline: as §2
[7] = molecular target: Mitogen-activated protein kinase 14 (Homo sapiens, UniProt Q16539); experiment: Inhibition of recombinant p38alpha Thr69/71 of ATF-2 as substrate preincubated for 15 mins measured after 60 mins by TR-FRET assay
[8] = molecular target: T2, Mitogen-activated protein kinase 1 (Homo sapiens, UniProt P28482); experiment: Inhibition of recombinant ERK2 using Ser383 of Elk-1 as substrate preincubated for 15 mins measured after 60 mins by TR-FRET assay
[9] = Apparent permeability from apical to basolateral side of MDCK2 cells at 5 uM after 120 mins by LC/MS/MS method; type: ADME, cell-based, Canis lupus familiaris, MDCK-II; conditions: dog, MDCK
MDR1 = experiment: Efflux ratio of permeability across MDCK2 expressing MDR1 at 5 uM after 120 mins by LC/MS/MS method; type: ADME, Canis lupus familiaris, MDCK-II; conditions: dog, MDCK-MDR1
[10] = AUC in mouse brain at 1 mg/kg, iv; type: ADME, organism-based; design: dose 1 mg/kg, route intravenous
Outline: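 Mice were dosed intravenously at 1 mg/kg. Brain exposure was expressed as AUC (ng h/mL) alongside the brain/plasma ratio.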

[11] = Ratio of drug level in brain to plasma in mouse at 1 mg/kg, iv; type: ADME, organism-based; design: dose 1 mg/kg, route intravenous; conditions: read-out: BPR
Outline: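 Single intravenous dose of 1 mg/kg in mice. Brain exposure was reported as brain AUC (ng h/mL), together with the brain-to-plasma ratio.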

[12] = Half life in rat at 1 mg/kg, iv; type: ADME, organism-based; design: dose 1 mg/kg, route intravenous; conditions: in vivo
Outline: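 Rats were given a single intravenous dose of 1 mg/kg. Half-life is reported in min, together with clearance (mL/h/kg).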

Rattus norvegicus [13] = experiment: AUC in rat at 2 mg/kg, po; type: ADME, organism-based, Plasma; design: dose 2 mg/kg, route oral; conditions: in vivo
Outline: (§3)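 Rats received an oral dose of 2 mg/kg. Plasma AUC is reported in nmol h/mL. Oral bioavailability (F%) was calculated against a 1 mg/kg intravenous dose.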

Rattus norvegicus [14] = experiment: Oral bioavailability in rat at 2 mg/kg; type: ADME, organism-based; conditions: in vivo; outline: as §3
Cortical neurone = experiment: Neuroprotective activity in human cerebral cortical neurons assessed as reversal of amyloid beta-induced neuronal damage after 2 to 3 days; type: functional
Outline: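 Human cortical neurons were exposed to amyloid-β in a neurotoxicity assay. Neuroprotection by the inhibitor was expressed as an EC50.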

[15] = molecular target: Tyrosine-protein kinase ABL1 (Homo sapiens) (UniProt P00519); experiment: Inhibition of Abl1 at 10 uM
[16] = molecular target: RAC-alpha serine/threonine-protein kinase (Homo sapiens) (UniProt P31749); experiment: Inhibition of AKT1 at 10 uM
[17] = molecular target: Aurora kinase A (Homo sapiens) (UniProt O14965); experiment: Inhibition of AURKA at 10 uM
[18] = molecular target: Calcium/calmodulin-dependent protein kinase type II subunit alpha (Homo sapiens) (UniProt Q9UQM7); experiment: Inhibition of CAMK2A at 10 uM
[19] = molecular target: Cyclin-dependent kinase 1/cyclin B1 (Homo sapiens) (UniProt P06493+P14635); experiment: Inhibition of CDK1/Cyclin B1 at 10 uM; type: protein-complex assay
[20] = molecular target: Cyclin-dependent kinase 2/cyclin A (Homo sapiens) (UniProt P24941+P20248+P78396); experiment: Inhibition of CDK2/Cyclin A at 10 uM; type: protein-complex assay
[21] = molecular target: Cyclin-dependent kinase 5/CDK5 activator 1 (Homo sapiens) (UniProt Q00535+Q15078); experiment: Inhibition of CDK5/P25 at 10 uM; type: protein-complex assay
[22] = molecular target: Serine/threonine-protein kinase Chk1 (Homo sapiens) (UniProt O14757); experiment: Inhibition of CHEK1 at 10 uM
[23] = molecular target: Dual specificity protein kinase CLK1 (Homo sapiens) (UniProt P49759); experiment: Inhibition of CLK1 at 10 uM
[24] = molecular target: Macrophage colony-stimulating factor 1 receptor (Homo sapiens) (UniProt P07333); experiment: Inhibition of CSF1R at 10 uM
[25] = molecular target: Dual specificity tyrosine-phosphorylation-regulated kinase 1B (Homo sapiens) (UniProt Q9Y463); experiment: Inhibition of DYRK1B at 10 uM
[26] = molecular target: Receptor tyrosine-protein kinase erbB-4 (Homo sapiens) (UniProt Q15303); experiment: Inhibition of ERBB4 at 10 uM
[27] = molecular target: Receptor-type tyrosine-protein kinase FLT3 (Homo sapiens) (UniProt P36888); experiment: Inhibition of FLT3 at 10 uM
[28] = molecular target: Glycogen synthase kinase-3 beta (Homo sapiens) (UniProt P49841); experiment: Inhibition of GSK3-beta at 10 uM
[29] = molecular target: Insulin receptor (Homo sapiens) (UniProt P06213); experiment: Inhibition of INSR at 10 uM
[30] = molecular target: Tyrosine-protein kinase JAK1 (Homo sapiens) (UniProt P23458); experiment: Inhibition of JAK1 at 10 uM
[31] = molecular target: Tyrosine-protein kinase Lck (Homo sapiens) (UniProt P06239); experiment: Inhibition of LCK at 10 uM
[32] = molecular target: Leucine-rich repeat serine/threonine-protein kinase 2 (Homo sapiens) (UniProt Q5S007); experiment: Inhibition of LRRK2 at 10 uM
[33] = molecular target: T2, Mitogen-activated protein kinase 1; experiment: Inhibition of ERK2 at 10 uM
[34] = molecular target: T1, Mitogen-activated protein kinase 10; experiment: Inhibition of JNK3 at 10 uM using 100 uM of ATP
[35] = molecular target: Serine/threonine-protein kinase MARK2 (Homo sapiens) (UniProt Q7KZI7); experiment: Inhibition of MARK2 at 10 uM
[36] = molecular target: Serine/threonine-protein kinase PAK 4 (Homo sapiens) (UniProt O96013); experiment: Inhibition of PAK4 at 10 uM
[37] = molecular target: Platelet-derived growth factor receptor alpha (Homo sapiens) (UniProt P16234); experiment: Inhibition of PDGFRA at 10 uM
[38] = molecular target: PI3-kinase p110-alpha/p85-alpha (Homo sapiens) (UniProt P27986+P42336); experiment: Inhibition of PIK3CA/PIK3R1 at 10 uM; type: protein-complex assay
[39] = molecular target: Serine/threonine-protein kinase PLK1 (Homo sapiens) (UniProt P53350); experiment: Inhibition of PLK1 at 10 uM
[40] = molecular target: Serine/threonine-protein kinase PLK2 (Homo sapiens) (UniProt Q9NYY3); experiment: Inhibition of PLK2 at 10 uM
[41] = molecular target: Serine/threonine-protein kinase PLK3 (Homo sapiens) (UniProt Q9H4B4); experiment: Inhibition of PLK3 at 10 uM
[42] = molecular target: cAMP-dependent protein kinase catalytic subunit alpha (Homo sapiens) (UniProt P17612); experiment: Inhibition of PRKACA at 10 uM
[43] = molecular target: Protein kinase C beta type (Homo sapiens) (UniProt P05771); experiment: Inhibition of PRKCB1 at 10 uM
[44] = molecular target: Protein-tyrosine kinase 2-beta (Homo sapiens) (UniProt Q14289); experiment: Inhibition of PTK2B at 10 uM
[45] = system: RAF proto-oncogene serine/threonine-protein kinase (Homo sapiens), P04049 [Y340D,Y341D]; experiment: Inhibition of c-Raf Y340D Y341D mutant at 10 uM using 100 uM of ATP
[46] = molecular target: Proto-oncogene tyrosine-protein kinase receptor Ret (Homo sapiens) (UniProt P07949); experiment: Inhibition of RET at 10 uM
[47] = molecular target: Receptor-interacting serine/threonine-protein kinase 2 (Homo sapiens) (UniProt O43353); experiment: Inhibition of RIPK2 at 10 uM
[48] = molecular target: Rho-associated protein kinase 2 (Homo sapiens) (UniProt O75116); experiment: Inhibition of ROCK2 at 10 uM
[49] = molecular target: Serine/threonine-protein kinase 3 (Homo sapiens) (UniProt Q13188); experiment: Inhibition of STK3 at 10 uM
[50] = molecular target: Tyrosine-protein kinase SYK (Homo sapiens) (UniProt P43405); experiment: Inhibition of SYK at 10 uM

T2 sequence (P28482 whole entry): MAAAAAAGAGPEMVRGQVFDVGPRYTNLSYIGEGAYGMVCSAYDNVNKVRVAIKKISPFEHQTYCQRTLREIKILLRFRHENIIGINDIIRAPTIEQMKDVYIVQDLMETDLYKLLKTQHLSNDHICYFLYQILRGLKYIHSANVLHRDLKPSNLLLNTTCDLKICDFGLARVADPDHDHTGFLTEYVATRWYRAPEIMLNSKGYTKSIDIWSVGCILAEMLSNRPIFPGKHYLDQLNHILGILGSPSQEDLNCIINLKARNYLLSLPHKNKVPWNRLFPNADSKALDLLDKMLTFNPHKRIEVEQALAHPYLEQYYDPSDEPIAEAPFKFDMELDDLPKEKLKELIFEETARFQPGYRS
T1 sequence (P53779 whole entry): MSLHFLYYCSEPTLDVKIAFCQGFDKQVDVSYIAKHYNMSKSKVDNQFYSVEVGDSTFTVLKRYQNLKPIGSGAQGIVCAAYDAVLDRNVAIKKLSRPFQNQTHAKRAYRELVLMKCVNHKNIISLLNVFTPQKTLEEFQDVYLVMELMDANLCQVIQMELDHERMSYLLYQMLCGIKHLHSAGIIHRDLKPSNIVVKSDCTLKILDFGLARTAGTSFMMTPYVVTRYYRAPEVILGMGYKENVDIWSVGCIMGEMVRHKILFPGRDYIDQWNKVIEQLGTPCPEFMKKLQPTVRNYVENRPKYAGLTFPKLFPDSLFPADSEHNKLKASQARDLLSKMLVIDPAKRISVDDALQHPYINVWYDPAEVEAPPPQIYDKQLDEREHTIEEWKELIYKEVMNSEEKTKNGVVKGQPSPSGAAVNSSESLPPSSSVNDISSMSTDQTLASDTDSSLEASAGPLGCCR
Sequence of RAF proto-oncogene serine/threonine-protein kinase (Homo sapiens), P04049 [Y340D,Y341D] (P04049 whole entry Y340D/Y341D): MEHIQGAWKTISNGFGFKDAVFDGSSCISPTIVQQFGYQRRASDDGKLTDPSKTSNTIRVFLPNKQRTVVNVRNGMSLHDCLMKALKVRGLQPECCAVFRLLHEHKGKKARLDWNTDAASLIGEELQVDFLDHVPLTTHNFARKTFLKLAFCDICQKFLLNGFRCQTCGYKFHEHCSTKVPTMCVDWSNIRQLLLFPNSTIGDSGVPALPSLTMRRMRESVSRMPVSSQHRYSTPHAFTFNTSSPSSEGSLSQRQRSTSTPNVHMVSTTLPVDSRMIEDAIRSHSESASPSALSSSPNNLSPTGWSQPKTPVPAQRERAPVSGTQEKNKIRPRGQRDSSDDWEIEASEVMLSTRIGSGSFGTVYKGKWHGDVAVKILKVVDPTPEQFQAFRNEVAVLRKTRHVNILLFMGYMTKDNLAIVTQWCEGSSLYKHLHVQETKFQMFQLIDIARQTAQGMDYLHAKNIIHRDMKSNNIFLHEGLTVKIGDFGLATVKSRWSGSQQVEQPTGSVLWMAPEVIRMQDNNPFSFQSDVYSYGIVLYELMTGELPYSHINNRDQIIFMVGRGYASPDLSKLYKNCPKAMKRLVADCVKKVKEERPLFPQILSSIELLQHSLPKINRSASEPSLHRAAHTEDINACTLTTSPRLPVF
Sequence of Glycogen synthase kinase-3 beta (Homo sapiens) (P49841 whole entry, looked up): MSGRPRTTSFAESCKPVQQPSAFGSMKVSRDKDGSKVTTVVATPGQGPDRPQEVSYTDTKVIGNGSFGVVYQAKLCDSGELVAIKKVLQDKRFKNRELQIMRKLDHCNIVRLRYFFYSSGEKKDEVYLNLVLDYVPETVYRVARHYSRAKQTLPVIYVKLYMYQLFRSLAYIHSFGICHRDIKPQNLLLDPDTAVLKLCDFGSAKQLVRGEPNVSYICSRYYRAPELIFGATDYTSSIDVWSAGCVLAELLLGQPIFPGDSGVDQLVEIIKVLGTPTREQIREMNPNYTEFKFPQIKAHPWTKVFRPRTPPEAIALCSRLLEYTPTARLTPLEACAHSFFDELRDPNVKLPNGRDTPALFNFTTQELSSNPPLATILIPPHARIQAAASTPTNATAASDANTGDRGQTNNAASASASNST
Sequence of Dual specificity tyrosine-phosphorylation-regulated kinase 1B (Homo sapiens) (Q9Y463 whole entry, looked up): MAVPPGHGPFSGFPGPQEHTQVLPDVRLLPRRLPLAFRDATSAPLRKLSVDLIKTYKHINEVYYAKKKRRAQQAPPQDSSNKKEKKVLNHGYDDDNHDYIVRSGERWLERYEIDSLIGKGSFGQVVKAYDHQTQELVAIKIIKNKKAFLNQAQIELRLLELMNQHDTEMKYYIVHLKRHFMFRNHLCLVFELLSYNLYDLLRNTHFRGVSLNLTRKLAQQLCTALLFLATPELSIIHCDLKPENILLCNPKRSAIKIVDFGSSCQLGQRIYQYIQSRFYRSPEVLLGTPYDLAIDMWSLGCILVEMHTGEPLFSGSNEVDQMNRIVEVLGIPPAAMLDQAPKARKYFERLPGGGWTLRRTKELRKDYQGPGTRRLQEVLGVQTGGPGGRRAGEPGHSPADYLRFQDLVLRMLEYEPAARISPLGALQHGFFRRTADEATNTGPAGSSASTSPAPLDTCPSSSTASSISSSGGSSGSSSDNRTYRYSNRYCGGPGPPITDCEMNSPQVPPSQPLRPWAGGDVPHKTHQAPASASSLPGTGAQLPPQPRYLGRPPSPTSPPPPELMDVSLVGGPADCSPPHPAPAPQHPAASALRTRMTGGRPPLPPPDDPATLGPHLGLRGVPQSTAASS
Sequence of RAC-alpha serine/threonine-protein kinase (Homo sapiens) (P31749 whole entry): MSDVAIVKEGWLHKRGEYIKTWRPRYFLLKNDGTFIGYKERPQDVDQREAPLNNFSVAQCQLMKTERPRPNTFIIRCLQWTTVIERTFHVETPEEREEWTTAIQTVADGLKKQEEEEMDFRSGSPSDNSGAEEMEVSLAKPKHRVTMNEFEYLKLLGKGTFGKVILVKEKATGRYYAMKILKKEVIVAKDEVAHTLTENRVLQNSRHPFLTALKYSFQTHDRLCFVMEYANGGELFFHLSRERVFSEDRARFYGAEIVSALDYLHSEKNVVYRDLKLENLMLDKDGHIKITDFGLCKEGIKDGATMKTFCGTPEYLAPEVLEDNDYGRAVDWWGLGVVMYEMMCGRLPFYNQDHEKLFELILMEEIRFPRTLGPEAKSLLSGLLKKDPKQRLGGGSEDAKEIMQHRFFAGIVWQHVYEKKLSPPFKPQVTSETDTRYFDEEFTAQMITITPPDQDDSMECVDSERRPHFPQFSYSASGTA
Sequence of Dual specificity protein kinase CLK1 (Homo sapiens) (P49759 whole entry, looked up): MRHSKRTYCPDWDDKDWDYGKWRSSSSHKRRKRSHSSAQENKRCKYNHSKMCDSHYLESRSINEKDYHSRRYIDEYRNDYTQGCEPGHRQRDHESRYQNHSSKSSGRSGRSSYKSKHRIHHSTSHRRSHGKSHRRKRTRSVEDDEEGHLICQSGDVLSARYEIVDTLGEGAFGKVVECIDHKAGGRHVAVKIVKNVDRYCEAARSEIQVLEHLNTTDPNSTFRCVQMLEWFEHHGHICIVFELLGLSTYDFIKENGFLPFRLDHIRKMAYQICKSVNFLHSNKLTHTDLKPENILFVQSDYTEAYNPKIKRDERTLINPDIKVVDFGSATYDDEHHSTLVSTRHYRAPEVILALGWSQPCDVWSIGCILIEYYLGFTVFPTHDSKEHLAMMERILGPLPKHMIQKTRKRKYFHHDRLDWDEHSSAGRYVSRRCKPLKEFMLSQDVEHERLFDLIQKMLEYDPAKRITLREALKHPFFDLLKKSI
Sequence of Serine/threonine-protein kinase MARK2 (Homo sapiens) (Q7KZI7 whole entry): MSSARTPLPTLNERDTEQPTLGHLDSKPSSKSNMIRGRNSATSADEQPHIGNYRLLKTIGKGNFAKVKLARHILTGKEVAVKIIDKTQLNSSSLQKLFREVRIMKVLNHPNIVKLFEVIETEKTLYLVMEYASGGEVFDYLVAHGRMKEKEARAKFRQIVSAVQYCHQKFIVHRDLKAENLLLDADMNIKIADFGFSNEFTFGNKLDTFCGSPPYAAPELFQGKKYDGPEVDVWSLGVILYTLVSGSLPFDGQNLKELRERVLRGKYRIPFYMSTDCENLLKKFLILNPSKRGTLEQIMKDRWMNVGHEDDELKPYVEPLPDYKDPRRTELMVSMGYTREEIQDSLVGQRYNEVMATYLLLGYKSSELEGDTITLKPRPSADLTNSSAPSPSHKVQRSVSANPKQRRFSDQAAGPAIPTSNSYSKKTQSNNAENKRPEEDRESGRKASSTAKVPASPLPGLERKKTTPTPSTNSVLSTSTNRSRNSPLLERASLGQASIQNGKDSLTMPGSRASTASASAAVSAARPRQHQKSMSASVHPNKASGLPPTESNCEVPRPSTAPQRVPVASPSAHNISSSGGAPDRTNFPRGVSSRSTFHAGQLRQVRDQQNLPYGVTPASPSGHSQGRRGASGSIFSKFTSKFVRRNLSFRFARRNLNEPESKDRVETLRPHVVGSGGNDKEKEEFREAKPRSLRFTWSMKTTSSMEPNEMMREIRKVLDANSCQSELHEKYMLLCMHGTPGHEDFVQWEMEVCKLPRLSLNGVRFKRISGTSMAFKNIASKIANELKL
Sequence of Serine/threonine-protein kinase PLK1 (Homo sapiens) (P53350 whole entry): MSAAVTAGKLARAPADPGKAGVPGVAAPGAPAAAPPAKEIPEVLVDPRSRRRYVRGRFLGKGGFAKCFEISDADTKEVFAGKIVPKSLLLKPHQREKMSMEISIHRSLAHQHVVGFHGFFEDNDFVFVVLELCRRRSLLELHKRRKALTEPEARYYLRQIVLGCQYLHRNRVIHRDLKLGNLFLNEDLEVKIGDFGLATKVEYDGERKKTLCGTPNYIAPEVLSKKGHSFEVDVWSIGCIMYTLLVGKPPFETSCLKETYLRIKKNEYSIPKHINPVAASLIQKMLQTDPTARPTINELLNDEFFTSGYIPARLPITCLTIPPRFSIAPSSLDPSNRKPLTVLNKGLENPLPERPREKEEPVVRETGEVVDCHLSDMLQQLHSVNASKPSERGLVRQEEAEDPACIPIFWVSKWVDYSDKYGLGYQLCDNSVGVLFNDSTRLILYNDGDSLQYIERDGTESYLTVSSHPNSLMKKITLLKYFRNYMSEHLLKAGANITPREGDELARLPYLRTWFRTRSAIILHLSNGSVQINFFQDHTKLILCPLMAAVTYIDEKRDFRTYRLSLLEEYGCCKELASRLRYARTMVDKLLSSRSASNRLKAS

## O=C(Cn1c(=O)ccc2cc(C(F)(F)F)ccc21)Nc1scc(Br)c1-c1ncn[nH]1
[1]
  IC50: 9 nM
[2]
  IC50: 2 nM
[3]
  IC50: 5 nM
[4]
  remaining at 0.5 h, 1 µM: 58%
[5]
  remaining at 0.5 h, 1 µM: 35%
[6]
  remaining at 0.5 h, 1 µM: 67%
[7]
  IC50: > 50000 nM
[8]
  IC50: > 50000 nM
[9]
  Papp A→B at 2 h, 5 µM: 3.62 ×10⁻⁶ cm/s
MDR1
  efflux ratio at 2 h, 5 µM: 0.61
[10]
  AUC: 235 ng·h/mL
[11]
  Kp: 0.7
[12]
  half-life: 4.6 min
Rattus norvegicus [13]
  AUC: 1310 ng·h/mL
Rattus norvegicus [14]
  F: 34%
Cortical neurone
  EC50: 2900 nM
[15]
  inhibition: 0%
[16]
  inhibition: 2%
[17]
  inhibition: 5%
[18]
  inhibition: 4%
[19]
  inhibition: 1%
[20]
  inhibition: 2%
[21]
  inhibition: 2%
[22]
  inhibition: 10%
[23]
  inhibition: 5%
[24]
  inhibition: -2%
[25]
  inhibition: 11%
[26]
  inhibition: -2%
[27]
  inhibition: 7%
[28]
  inhibition: 5%
[29]
  inhibition: -3%
[30]
  inhibition: 0%
[31]
  inhibition: 8%
[32]
  inhibition: 13%
[33]
  inhibition: -2%
[34]
  inhibition: 96%
[35]
  inhibition: 4%
[36]
  inhibition: 3%
[37]
  inhibition: 0%
[38]
  inhibition: 6%
[39]
  inhibition: 3%
[40]
  inhibition: 10%
[41]
  inhibition: -8%
[42]
  inhibition: 0%
[43]
  inhibition: 4%
[44]
  inhibition: -5%
[45]
  inhibition: 10%
[46]
  inhibition: 4%
[47]
  inhibition: -7%
[48]
  inhibition: 11%
[49]
  inhibition: 4%
[50]
  inhibition: 15%
